ChEMBL document CHEMBL4371006, “Discovery of N-[4-(Quinolin-4-yloxy)phenyl]benzenesulfonamides as Novel AXL Kinase Inhibitors” (J Med Chem, 2018)
Values after ≈ are worked out from the molar mass of the structure shown. Active and inactive are the calls of the source. No cut-off for these calls is given here.

Tests used:
[1] = biological target: Tyrosine-protein kinase Fer (Homo sapiens, UniProt P16591); test: Binding affinity to FER in SILAC-labeled human MDA-MB-231 cells lysate by mass spectrometry based kinAffinity assay; assay type: subcellular
Sequence of Tyrosine-protein kinase Fer (P16591 whole entry): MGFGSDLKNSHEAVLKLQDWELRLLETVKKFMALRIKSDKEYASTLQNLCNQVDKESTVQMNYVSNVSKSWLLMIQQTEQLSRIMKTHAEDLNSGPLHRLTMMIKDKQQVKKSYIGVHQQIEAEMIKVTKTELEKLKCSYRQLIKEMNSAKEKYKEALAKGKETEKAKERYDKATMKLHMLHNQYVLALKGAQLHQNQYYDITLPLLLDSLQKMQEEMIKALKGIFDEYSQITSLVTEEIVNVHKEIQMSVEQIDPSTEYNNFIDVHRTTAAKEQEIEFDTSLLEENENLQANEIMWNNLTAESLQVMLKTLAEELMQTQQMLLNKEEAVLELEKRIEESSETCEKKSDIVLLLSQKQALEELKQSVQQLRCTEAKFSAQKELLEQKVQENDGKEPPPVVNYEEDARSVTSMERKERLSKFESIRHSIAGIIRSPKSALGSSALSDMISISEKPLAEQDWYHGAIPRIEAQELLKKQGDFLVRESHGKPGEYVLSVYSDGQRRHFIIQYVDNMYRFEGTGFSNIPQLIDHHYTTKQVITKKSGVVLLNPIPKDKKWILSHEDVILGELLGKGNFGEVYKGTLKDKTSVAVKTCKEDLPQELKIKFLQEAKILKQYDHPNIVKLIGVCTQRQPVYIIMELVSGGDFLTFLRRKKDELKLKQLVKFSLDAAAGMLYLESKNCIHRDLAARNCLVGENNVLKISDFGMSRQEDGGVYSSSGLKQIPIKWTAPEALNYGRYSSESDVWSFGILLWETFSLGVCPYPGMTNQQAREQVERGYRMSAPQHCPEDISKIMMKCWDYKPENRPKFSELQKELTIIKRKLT
Summary of the method: (§1)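 Chemical proteomics: MDA-MB-231 lysate bound to matrix of immobilized broad kinase inhibitors at several densities (BC50), then competed with increasing free compound (CC50); proteins quantified by mass spectrometry, Kd via Cheng-Prusoff. Two competition formats run in parallel to check equilibrium.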

[2] = biological target: Proto-oncogene tyrosine-protein kinase Src (Homo sapiens, UniProt P12931); test: Inhibition of SRC (unknown origin) using biotinylated peptide as substrate at 10 uM by TR-FRET assay relative to control
Sequence of Proto-oncogene tyrosine-protein kinase Src (P12931 2-536 limits assumed): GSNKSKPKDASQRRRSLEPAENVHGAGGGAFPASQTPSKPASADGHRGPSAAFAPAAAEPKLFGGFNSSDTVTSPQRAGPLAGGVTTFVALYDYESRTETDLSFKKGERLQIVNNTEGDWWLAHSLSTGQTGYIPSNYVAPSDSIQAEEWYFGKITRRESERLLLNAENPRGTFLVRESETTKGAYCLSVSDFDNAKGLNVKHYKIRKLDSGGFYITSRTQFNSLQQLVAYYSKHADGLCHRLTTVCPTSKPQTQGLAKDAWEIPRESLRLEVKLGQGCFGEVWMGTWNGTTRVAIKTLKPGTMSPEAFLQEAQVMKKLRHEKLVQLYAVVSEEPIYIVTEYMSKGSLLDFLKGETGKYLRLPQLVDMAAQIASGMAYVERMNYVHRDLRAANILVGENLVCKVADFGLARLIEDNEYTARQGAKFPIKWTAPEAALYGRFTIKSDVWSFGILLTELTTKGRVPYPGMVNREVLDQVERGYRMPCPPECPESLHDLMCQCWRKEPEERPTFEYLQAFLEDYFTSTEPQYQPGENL

[3] = biological target: Tyrosine-protein kinase receptor UFO (Homo sapiens) (UniProt P30530); test: Inhibition of AXL (unknown origin) using fluorescence labeled peptide as substrate at 10 uM by IMAP assay relative to control
Summary of the method: (§2)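 IMAP fluorescence-polarization kinase assay at 10 µmol/L compound, run in triplicate by a contract lab. A fluorescently labeled substrate peptide is phosphorylated, then nanoparticles carrying trivalent metal bind the phosphopeptide and slow its rotation. Read-out is fluorescence polarization, expressed as percent inhibition.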

[4] = biological target: Dual specificity mitogen-activated protein kinase kinase 2 (Homo sapiens, UniProt P36507); test: Binding affinity to MAP2K2 in SILAC-labeled human MDA-MB-231 cells lysate by mass spectrometry based kinAffinity assay; assay type: subcellular; summary of the method: as §1
Sequence of Dual specificity mitogen-activated protein kinase kinase 2 (P36507 whole entry): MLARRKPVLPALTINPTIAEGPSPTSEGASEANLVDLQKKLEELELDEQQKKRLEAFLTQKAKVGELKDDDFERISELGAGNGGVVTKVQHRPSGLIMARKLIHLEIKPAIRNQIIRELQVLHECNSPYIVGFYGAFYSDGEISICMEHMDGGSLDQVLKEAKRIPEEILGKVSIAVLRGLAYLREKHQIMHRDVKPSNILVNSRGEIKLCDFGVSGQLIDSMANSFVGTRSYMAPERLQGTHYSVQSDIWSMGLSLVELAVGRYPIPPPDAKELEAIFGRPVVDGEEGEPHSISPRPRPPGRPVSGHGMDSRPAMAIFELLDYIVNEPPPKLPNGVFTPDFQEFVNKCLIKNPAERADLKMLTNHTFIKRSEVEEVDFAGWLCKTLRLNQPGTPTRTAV

[5] = biological target: T1, Tyrosine-protein kinase receptor UFO (Homo sapiens, UniProt P30530); test: Inhibition of AXL (unknown origin)
T1 sequence (P30530 whole entry): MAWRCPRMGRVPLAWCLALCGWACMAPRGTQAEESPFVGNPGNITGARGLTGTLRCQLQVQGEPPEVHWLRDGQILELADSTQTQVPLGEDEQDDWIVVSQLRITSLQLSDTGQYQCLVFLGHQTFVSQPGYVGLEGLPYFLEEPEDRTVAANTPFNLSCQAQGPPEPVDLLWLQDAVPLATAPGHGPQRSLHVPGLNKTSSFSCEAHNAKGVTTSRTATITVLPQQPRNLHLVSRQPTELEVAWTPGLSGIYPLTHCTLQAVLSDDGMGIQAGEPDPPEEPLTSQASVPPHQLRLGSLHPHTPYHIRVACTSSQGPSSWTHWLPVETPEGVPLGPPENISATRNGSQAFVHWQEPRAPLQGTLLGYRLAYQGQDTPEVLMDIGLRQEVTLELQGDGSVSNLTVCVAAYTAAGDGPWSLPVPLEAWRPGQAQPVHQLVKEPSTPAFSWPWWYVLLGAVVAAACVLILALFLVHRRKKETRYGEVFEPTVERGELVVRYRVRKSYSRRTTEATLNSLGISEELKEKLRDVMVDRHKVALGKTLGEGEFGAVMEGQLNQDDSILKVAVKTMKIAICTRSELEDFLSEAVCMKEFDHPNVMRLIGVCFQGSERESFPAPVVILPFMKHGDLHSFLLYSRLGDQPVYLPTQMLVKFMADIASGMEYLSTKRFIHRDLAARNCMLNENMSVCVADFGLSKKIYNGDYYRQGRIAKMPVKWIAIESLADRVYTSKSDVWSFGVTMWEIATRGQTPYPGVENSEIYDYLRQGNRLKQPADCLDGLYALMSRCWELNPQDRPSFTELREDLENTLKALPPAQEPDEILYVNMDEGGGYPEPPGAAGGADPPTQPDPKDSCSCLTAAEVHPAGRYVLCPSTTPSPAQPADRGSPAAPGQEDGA

[6] = biological target: T2, Hepatocyte growth factor receptor (Homo sapiens, UniProt P08581); test: Inhibition of c-MET (unknown origin) using biotinylated peptide as substrate at 10 uM by TR-FRET assay relative to control
T2 sequence (P08581 whole entry): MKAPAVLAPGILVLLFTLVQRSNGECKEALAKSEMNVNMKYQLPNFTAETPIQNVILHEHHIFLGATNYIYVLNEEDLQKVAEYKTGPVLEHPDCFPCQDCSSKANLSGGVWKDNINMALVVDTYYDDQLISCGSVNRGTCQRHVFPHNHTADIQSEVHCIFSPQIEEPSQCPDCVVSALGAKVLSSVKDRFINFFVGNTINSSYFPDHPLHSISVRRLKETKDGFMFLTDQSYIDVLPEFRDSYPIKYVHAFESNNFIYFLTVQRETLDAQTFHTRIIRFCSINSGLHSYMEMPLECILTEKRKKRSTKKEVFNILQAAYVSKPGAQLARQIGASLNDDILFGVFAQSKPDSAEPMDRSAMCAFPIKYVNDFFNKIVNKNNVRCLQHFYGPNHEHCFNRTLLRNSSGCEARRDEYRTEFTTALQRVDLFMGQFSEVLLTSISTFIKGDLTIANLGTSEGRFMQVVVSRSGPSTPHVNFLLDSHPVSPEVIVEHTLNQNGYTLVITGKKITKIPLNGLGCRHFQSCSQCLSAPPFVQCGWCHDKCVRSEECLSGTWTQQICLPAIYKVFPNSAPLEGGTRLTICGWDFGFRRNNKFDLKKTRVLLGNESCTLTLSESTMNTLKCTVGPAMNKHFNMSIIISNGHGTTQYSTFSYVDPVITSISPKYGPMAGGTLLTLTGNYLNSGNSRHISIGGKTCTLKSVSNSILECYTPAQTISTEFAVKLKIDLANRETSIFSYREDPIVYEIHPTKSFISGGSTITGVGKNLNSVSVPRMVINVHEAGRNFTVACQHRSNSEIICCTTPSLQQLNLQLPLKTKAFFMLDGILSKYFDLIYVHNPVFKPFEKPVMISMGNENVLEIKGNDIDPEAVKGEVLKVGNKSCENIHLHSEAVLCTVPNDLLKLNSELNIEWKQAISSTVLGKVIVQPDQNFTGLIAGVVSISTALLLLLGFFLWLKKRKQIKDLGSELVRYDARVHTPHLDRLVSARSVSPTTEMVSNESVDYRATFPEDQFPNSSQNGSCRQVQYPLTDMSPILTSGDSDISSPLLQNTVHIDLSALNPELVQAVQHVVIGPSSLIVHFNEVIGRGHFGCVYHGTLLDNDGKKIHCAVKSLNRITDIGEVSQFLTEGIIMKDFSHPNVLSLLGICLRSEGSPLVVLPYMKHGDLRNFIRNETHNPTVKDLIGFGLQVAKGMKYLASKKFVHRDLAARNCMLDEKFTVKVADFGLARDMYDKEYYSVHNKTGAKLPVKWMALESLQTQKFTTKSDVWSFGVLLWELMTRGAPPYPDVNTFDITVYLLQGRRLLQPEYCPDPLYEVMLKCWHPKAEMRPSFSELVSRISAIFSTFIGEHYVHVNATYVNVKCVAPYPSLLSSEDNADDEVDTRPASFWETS

[7] = biological target: Cyclin-G-associated kinase (Homo sapiens, UniProt O14976); test: Binding affinity to GAK in SILAC-labeled human MDA-MB-231 cells lysate by mass spectrometry based kinAffinity assay; assay type: subcellular; summary of the method: as §1
[8] = Ratio of IC50 for antimigratory activity against human MDA-MB-231 cells after 3.5 hrs by microscopy based Boyden chamber assay to IC50 for inhibition of AXL (unknown origin)
[9] = biological target: Tyrosine-protein kinase ABL1 (Homo sapiens) (UniProt P00519); test: Inhibition of ABL (unknown origin) using biotinylated peptide as substrate at 10 uM by TR-FRET assay relative to control
Sequence of Tyrosine-protein kinase ABL1 (Homo sapiens) (P00519 whole entry): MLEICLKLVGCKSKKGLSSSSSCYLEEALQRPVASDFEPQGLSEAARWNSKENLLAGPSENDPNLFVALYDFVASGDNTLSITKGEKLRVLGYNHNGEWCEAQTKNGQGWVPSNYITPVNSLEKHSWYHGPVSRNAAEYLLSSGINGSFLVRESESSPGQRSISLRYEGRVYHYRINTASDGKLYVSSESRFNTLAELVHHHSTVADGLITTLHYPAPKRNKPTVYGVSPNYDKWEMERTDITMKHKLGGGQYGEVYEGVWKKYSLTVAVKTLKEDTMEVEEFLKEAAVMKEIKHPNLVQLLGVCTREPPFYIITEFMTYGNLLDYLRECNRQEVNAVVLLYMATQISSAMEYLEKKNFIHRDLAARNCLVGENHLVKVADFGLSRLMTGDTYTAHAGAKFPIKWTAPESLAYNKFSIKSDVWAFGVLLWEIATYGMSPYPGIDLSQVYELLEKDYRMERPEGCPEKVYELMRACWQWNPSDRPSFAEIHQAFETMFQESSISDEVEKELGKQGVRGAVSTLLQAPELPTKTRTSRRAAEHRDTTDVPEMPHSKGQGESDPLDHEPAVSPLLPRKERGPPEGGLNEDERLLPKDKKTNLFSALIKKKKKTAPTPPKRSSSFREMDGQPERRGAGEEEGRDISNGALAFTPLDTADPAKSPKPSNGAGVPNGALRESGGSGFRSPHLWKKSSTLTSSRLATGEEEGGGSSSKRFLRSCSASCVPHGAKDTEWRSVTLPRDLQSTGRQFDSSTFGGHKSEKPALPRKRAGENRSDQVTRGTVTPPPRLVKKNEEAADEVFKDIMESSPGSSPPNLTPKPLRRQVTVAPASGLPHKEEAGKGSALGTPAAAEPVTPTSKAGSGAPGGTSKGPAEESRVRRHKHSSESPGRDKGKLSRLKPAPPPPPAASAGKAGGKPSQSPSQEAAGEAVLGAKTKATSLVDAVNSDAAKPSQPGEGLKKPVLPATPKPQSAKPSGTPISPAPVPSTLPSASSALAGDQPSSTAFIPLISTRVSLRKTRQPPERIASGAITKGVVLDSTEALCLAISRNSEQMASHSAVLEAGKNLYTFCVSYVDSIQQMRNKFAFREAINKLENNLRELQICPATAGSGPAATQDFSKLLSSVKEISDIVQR

[10] = biological target: T3, Aurora kinase A (Homo sapiens) (UniProt O14965); test: Inhibition of AurA (unknown origin) using fluorescence labeled peptide as substrate at 10 uM by IMAP assay relative to control; summary of the method: as §2
T3 sequence (whole entry): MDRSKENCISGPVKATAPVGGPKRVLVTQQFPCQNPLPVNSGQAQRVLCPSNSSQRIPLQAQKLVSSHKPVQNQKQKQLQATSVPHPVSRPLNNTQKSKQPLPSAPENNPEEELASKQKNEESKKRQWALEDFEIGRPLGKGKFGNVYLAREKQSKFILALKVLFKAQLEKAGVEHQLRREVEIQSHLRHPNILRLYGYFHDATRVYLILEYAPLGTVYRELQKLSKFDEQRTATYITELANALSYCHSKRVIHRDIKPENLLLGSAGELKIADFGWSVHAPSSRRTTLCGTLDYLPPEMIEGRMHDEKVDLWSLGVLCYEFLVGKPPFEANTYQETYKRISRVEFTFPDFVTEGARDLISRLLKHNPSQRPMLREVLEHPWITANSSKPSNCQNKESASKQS

[11] = biological target: T2, Hepatocyte growth factor receptor; test: Inhibition of c-MET (unknown origin)
MDA-MB-231 = test: Anti-invasive activity against human MDA-MB-231 cells up to 3 uM after 5 hrs by matrigel assay; assay type: functional, cell-based
Summary of the method: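 MDA-MB-231 cells (7000/well) seeded on polymerized 3 mg/mL Matrigel (set ≥16 h at 37°C) in serum-free medium; inhibitor added at seeding, aggregates forming over 5 h.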

[12] = biological target: Tyrosine-protein kinase Lyn (Homo sapiens, UniProt P07948); test: Binding affinity to LYN in SILAC-labeled human MDA-MB-231 cells lysate by mass spectrometry based kinAffinity assay; assay type: subcellular; summary of the method: as §1
Sequence of Tyrosine-protein kinase Lyn (P07948 whole entry): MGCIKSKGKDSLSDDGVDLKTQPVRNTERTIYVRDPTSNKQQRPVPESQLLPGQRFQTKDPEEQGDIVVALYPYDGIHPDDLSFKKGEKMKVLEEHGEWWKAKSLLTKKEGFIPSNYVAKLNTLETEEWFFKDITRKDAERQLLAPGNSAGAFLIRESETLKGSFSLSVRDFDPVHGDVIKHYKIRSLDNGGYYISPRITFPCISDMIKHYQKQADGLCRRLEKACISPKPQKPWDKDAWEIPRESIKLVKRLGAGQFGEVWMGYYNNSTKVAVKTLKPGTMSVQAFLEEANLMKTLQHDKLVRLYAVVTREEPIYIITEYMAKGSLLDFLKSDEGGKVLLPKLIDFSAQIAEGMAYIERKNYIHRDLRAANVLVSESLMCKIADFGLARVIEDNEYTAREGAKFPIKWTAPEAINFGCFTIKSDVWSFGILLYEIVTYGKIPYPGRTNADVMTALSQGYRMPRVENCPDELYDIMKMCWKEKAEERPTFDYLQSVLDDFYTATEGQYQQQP

[13] = Solubility of the compound […] after 24 hrs by UV-based HPLC analysis; assay type: physicochemical; conditions: DMSO
Summary of the method: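 Solubility in water: DMSO stock aliquots diluted into water, shaken 24 h at room temperature, filtered through 0.45 µm nylon, then quantified by HPLC-UV with a C18 column and 70% ACN. Run in triplicate.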

[14] = Protein binding in mouse plasma; assay type: ADME, cell-free; conditions: read-out: PPB (converted)
[15] = Clearance in mouse at 1 to 2 mg/kg, iv by LC/MS/MS analysis; assay type: ADME, organism-based; conditions: in vivo
[16] = Protein binding in human plasma; assay type: ADME, cell-free; conditions: read-out: PPB (converted)
[17] = AUC (0 to infinity) in mouse at 1 to 2 mg/kg, iv by LC/MS/MS analysis; assay type: ADME, organism-based; conditions: in vivo
Summary of the method: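 Male ICR mice (27 ± 5 g, n = 3) dosed iv via tail vein at 2 or 1 mg/kg in 30% PEG400/5% ethanol in water. Jugular blood (0.3 mL, heparin) sampled at set times over 24 h or more; plasma separated, acetonitrile-precipitated, drug quantified by LC/MS/MS; parameters from noncompartmental-type software estimation.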

For `COc1cc2c(Oc3ccc(NS(=O)(=O)c4c(F)cccc4F)cc3F)ccnc2cc1OCCCN1CCN(C)CC1`, the “Kd(free)” value [1] was 304 nM, the Efficacy [2] was 83 to 100% and the Efficacy [3] was 83 to 100%. For the same molecule, the “Kd(free)” value [4] was 8852 nM, the IC50 [5] was 35 nM and the Efficacy [6] was 83 to 100%. The “Kd(free)” value [7] was 4166 nM, the “Ratio IC50” value [8] was >50 and the Efficacy [9] was 83 to 100%. The Efficacy [10] was 83 to 100%, the IC50 [11] was 127 nM and the inhibition (MDA-MB-231) was “Active”. For the same molecule, the “Kd(free)” value [12] was 11 nM.
`COc1cc2c(Oc3ccc(NS(=O)(=O)c4cc(F)ccc4F)cc3F)ccnc2cc1OCCCN1CCCC(C)C1` (centres undefined) gave a solubility at 24 h [13] of 18 µM (≈ 11.1 µg/mL), an Efficacy [2] of 83 to 100% and an Efficacy [3] of 83 to 100%. It also gave an IC50 [5] of 28 nM, an Efficacy [6] of 83 to 100% and a fraction unbound [14] of 0.041. For the same molecule, the clearance [15] was 11.7 mL/min/kg, the “Ratio IC50” value [8] was >50 and the Efficacy [9] was 83 to 100%. For the same molecule, the fraction unbound [16] was 0.015, the AUC(0-inf) [17] was 1400 ng·h/mL and the Efficacy [10] was 83 to 100%. For the same molecule, the IC50 [11] was 1310 nM and the inhibition (MDA-MB-231) was “Active”.
With `COc1cc2c(Oc3ccc(NS(=O)(=O)c4cc(F)ccc4F)cc3F)ccnc2cc1OCCCN1CCN(C)CC1` the “Kd(free)” value [1] was 679 nM, the solubility at 24 h [13] was 68.8 µM (≈ 42.4 µg/mL) and the Efficacy [2] was 83 to 100%. The Efficacy [3] was 83 to 100%, the “Kd(free)” value [4] was 6917 nM and the IC50 [5] was 27 nM. The Efficacy [6] was 83 to 100%, the “Kd(free)” value [7] was 2448 nM and the fraction unbound [14] was 0.028. For the same molecule, the clearance [15] was 6.67 mL/min/kg, the “Ratio IC50” value [8] was >50 and the Efficacy [9] was 83 to 100%. It also gave a fraction unbound [16] of 0.009, an AUC(0-inf) [17] of 2650 ng·h/mL and an Efficacy [10] of 83 to 100%. For the same molecule, the IC50 [11] was 358 nM, the inhibition (MDA-MB-231) was “Active” and the “Kd(free)” value [12] was 29 nM.
Molecule `COc1cc2c(Oc3ccc(NS(=O)(=O)c4ccccc4C(F)(F)F)cc3F)ccnc2cc1OCCCN1CCN(C)CC1` has an Efficacy [2] of 83 to 100%, an Efficacy [3] of 83 to 100% and an IC50 [5] of 21 nM. The Efficacy [6] was 83 to 100%, the “Ratio IC50” value [8] was >50 and the Efficacy [9] was 83 to 100%. The Efficacy [10] was 83 to 100%, the IC50 [11] was 488 nM and the inhibition (MDA-MB-231) was “Active”.
